Test results reported in ChEMBL document CHEMBL1134616, “Novel 7-oxyiminomethyl derivatives of camptothecin with potent in vitro and in vivo antitumor activity” (J Med Chem, 2001).

Key:
[1] = Cytotoxicity against human non-small-cell lung carcinoma cell line H460 (NSCLC-H460); assay type: functional, cell-based
Procedure, shortened: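 Logarithmically growing cells were seeded in duplicate, exposed to drug for 1 h starting 24 h after seeding, and counted by Coulter counter 72 h after exposure. Drug was dissolved in DMSO before dilution. The IC50 is the concentration giving a 50% decrease in growth relative to untreated control.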

[2] = Complete response in mice bearing lung carcinoma LX-1 at a oral dose of 15 mg/kg; assay type: functional, Mus musculus
Procedure, shortened: (§1)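 Nude athymic CD1 mice, 8–10 weeks old, carrying serially passaged human lung tumor fragments implanted s.c. in both flanks. Oral dosing in 10 mL/kg on a q4dx4 schedule, begun once tumors were visible but not yet measurable. Complete response means no detectable tumor for at least 10 days after the end of treatment.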

[3] = Percentage of body weight loss CD1 mice with human Non-Small-Cell tumor xenograft at a oral dose of 9 mg/kg; assay type: functional; settings: dose 15 mg/kg, in the assay text read “oral dose of 15 mg/kg” for “oral dose of 9 mg/kg”
Procedure, shortened: (§2)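 Nude athymic CD1 mice, 8–10 weeks old, bearing s.c. human lung tumor xenografts in both flanks. Given oral drug in 10 mL/kg on a q4dx4 schedule, beginning when tumors were visible but not measurable. Read-out is percent body weight loss after drug treatment.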

NCI-H460 [4] = experiment: Percentage inhibition of tumor volume in treated versus control mice against human Non-Small-Cell tumor xenograft at a oral dose of 9 mg/kg; assay type: functional; settings: Mus musculus
Procedure, shortened: (§3)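 Nude athymic CD1 mice, 8–10 weeks old, with human lung tumor fragments implanted s.c. in both flanks. Oral dosing in 10 mL/kg, q4dx4, started when tumors were visible but not measurable. Tumor volume = d²×D/2 from caliper diameters. Percent inhibition of treated versus control volume taken 7–10 days after the last dose. Volumes compared by Student's t test, P<0.05.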

NCI-H460 [5] = experiment: Complete response in CD1 mice with human Non-Small-Cell tumor xenograft at a oral dose of 9 mg/kg; assay type: functional; procedure, shortened: as §1
NCI-H460 [6] = experiment: Complete response in CD1 mice with human Non-Small-Cell tumor at a oral dose of 5 mg/kg after treatment with compound; assay type: functional; procedure, shortened: as §1
NCI-H460 [7] = experiment: Percentage inhibition of tumor volume in treated versus control mice against human Non-Small-Cell tumor xenograft at a oral dose of 15 mg/kg; assay type: functional; settings: Mus musculus; procedure, shortened: as §3
[8] = Log 10 cell kill induced in mice bearing lung carcinoma LX-1 at a oral dose of 15 mg/kg; assay type: functional, Mus musculus
Procedure, shortened: (§4)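 Nude athymic CD1 mice, 8–10 weeks, carrying s.c. human lung tumor fragments in both flanks. Given per os on a q4dx4 schedule at 10 mL/kg, starting when tumors were visible but not measurable. Volume = d²×D/2. Log10 cell kill = T−C/3.32 × tumor doubling time, where T and C are the days for treated and control tumors to reach a mean volume of 1000 mm³.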

NCI-H460 [9] = experiment: Complete response in CD1 mice with human Non-Small-Cell tumor at a oral dose of 15 mg/kg after treatment with compound; assay type: functional
Procedure, shortened: (§5)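 Nude athymic CD1 mice, 8–10 weeks old, bearing s.c. human lung tumor xenografts (tumor fragments implanted in both flanks). Oral dosing on a q4dx4 schedule at 10 mL/kg, starting when tumors were visible but not measurable. A complete response was scored as no evidence of tumor for at least 10 days after the end of treatment.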

NCI-H460 [10] = experiment: No. of dead mice/ total no of mice with human Non-Small-Cell tumor xenograft at a oral dose of 5 mg/kg; assay type: ADME, organism-based; design: dose 5 mg/kg, route oral; settings: in vivo
Procedure, shortened: (§6)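 Human lung tumor s.c. xenografts (fragments, both flanks) in nude athymic CD1 mice aged 8–10 weeks. Oral q4dx4 dosing at 10 mL/kg, begun when tumors were visible but not measurable. Toxicity is recorded as the number of dead mice over the total number of treated mice.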

[11] = (§7) No. of dead mice/ total No. of mice with human Non-Small-Cell tumor xenograft at a oral dose of 9 mg/kg; assay type: ADME, organism-based; design: dose 9 mg/kg, route oral; settings: in vivo; procedure, shortened: as §6
NCI-H460 [12] = experiment: as §7; assay type: ADME, organism-based; design: dose 9 mg/kg, route oral; settings: in vivo; procedure, shortened: as §6
NCI-H460 [13] = experiment: Complete response in CD1 mice with human Non-Small-Cell tumor at a oral dose of 9 mg/kg after treatment with compound; assay type: functional; procedure, shortened: as §5
[14] = No. of dead mice/ total No. of mice bearing lung carcinoma LX-1 at a oral dose of 15 mg/kg; assay type: ADME, organism-based; design: dose 15 mg/kg, route oral; settings: mouse, in vivo; procedure, shortened: as §6
Homo sapiens = experiment: Percentage inhibition of tumor volume in treated versus control mice against human Non-Small-Cell tumor xenograft at a oral dose of 5 mg/kg; assay type: functional; procedure, shortened: as §3
NCI-H460 [15] = experiment: Percentage of body weight loss in CD1 mice with human Non-Small-Cell tumor xenograft at a oral dose of 5 mg/kg; assay type: functional; procedure, shortened: as §2
NCI-H460 [16] = experiment: Log 10 cell kill induced in mice with human Non-Small-Cell tumor xenograft at a oral dose of 5 mg/kg; assay type: functional; procedure, shortened: as §4
[17] = Percentage inhibition of tumor volume in treated versus control mice bearing lung carcinoma LX-1 at a oral dose of 15 mg/kg; assay type: functional; settings: Mus musculus; procedure, shortened: as §3
NCI-H460 [18] = experiment: Complete response CD1 mice with human Non-Small-Cell tumor xenograft at a oral dose of 15 mg/kg; assay type: functional; procedure, shortened: as §1
[19] = Percentage of body weight loss in mice bearing lung carcinoma LX-1 at a oral dose of 15 mg/kg; assay type: functional, Mus musculus; procedure, shortened: as §2
NCI-H460 [20] = experiment: Percentage of body weight loss of CD1 mice after treatment with compound; assay type: functional, Homo sapiens; procedure, shortened: as §2

Compound	IC50 [1] [nM]	also measured
CC[C@@]1(O)C(=O)OCc2c1cc1n(c2=O)Cc2c-1nc1ccccc1c2/C=N/OCCC1CCCN(C)C1 (some centres undefined)	100	
CC[C@@]1(O)C(=O)OCc2c1cc1n(c2=O)Cc2c(/C=N/OC)c3ccccc3[n+]([O-])c2-1	2400	
CC[C@@]1(O)C(=O)OCc2c1cc1n(c2=O)Cc2c-1nc1ccccc1c2/C=N/OCc1ccccc1	30	
CCc1c2c(nc3ccc(O)cc13)-c1cc3c(c(=O)n1C2)COC(=O)[C@]3(O)CC [7-ETHYL-10-HYDROXYCAMPTOTHECIN]	80	
CC[C@@]1(O)C(=O)OCc2c1cc1n(c2=O)Cc2c-1nc1ccccc1c2/C=N/OCc1c(F)c(F)c(F)c(F)c1F	28	
CC[C@@]1(O)C(=O)OCc2c1cc1n(c2=O)Cc2c-1nc1ccccc1c2/C=N/OC(C)(C)C(=O)O	48000	
CC[C@@]1(O)C(=O)OCc2c1cc1n(c2=O)Cc2c-1nc1ccccc1c2/C=N/OCC(=O)NCCCNS(=O)(=O)c1ccccc1[N+](=O)[O-]	3000	
CC[C@@]1(O)C(=O)OCc2c1cc1n(c2=O)Cc2c-1nc1ccccc1c2/C=N/OCC1CO1 (some centres undefined)	20	
C=CCO/N=C/c1c2c(nc3ccccc13)-c1cc3c(c(=O)n1C2)COC(=O)[C@]3(O)CC	60	
CC[C@@]1(O)C(=O)OCc2c1cc1n(c2=O)Cc2c-1nc1ccccc1c2/C=N/OCc1ncc[nH]1	210	
CC[C@@]1(O)C(=O)OCc2c1cc1n(c2=O)Cc2c-1nc1ccccc1c2/C=N/OCc1ccc(N)cc1	25	
CC[C@@]1(O)C(=O)OCc2c1cc1n(c2=O)Cc2cc3ccccc3nc2-1 [CAMPTOTHECIN]	330	
CC[C@@]1(O)C(=O)OCc2c1cc1n(c2=O)Cc2c-1nc1ccccc1c2/C=N/OC(C)(C)CO	340	
CC[C@@]1(O)C(=O)OCc2c1cc1n(c2=O)Cc2c-1nc1ccccc1c2/C=N/OC(C)(C)C(=O)OC(C)(C)C	140	
CC[C@@]1(O)C(=O)OCc2c1cc1n(c2=O)Cc2c-1nc1ccc(O)cc1c2/C=N/OC	200	
CC[C@@]1(O)C(=O)OCc2c1cc1n(c2=O)Cc2c-1nc1ccc(O)cc1c2/C=N/OC(C)(C)C	130	
CC[C@@]1(O)C(=O)OCc2c1cc1n(c2=O)Cc2c-1nc1ccccc1c2/C=N/OCc1ccncc1	30	
CC[C@@]1(O)C(=O)OCc2c1cc1n(c2=O)Cc2c-1nc1ccccc1c2/C=N/OC(c1ccccc1)(c1ccccc1)c1ccccc1	1450	
CC[C@@]1(O)C(=O)OCc2c1cc1n(c2=O)Cc2c-1nc1ccccc1c2/C=N/OCc1ccc([N+](=O)[O-])cc1	17	
CC[C@@]1(O)C(=O)OCc2c1cc1n(c2=O)Cc2c-1nc1ccccc1c2/C=N/OCCN(C)C	300	

Compound	IC50 [1] [nM]	also measured
CC[C@@]1(O)C(=O)OCc2c1cc1n(c2=O)Cc2c-1nc1ccccc1c2/C(C)=N/OCc1ccccc1	130	
CC[C@@]1(O)C(=O)OCc2c1cc1n(c2=O)Cc2c-1nc1ccccc1c2/C=N/O	32	
CC[C@@]1(O)C(=O)OCc2c1cc1n(c2=O)Cc2c-1nc1ccccc1c2/C=N/OCc1c2ccccc2cc2ccccc12	190	
CC[C@@]1(O)C(=O)OCc2c1cc1n(c2=O)Cc2c-1nc1ccccc1c2/C=N/OCc1ccc(-c2ccccc2)cc1	280	
CC[C@@]1(O)C(=O)OCc2c1cc1n(c2=O)Cc2c-1nc1ccccc1c2/C=N/OCCN1CCOCC1	80	
CC[C@@]1(O)C(=O)OCc2c1cc1n(c2=O)Cc2c-1nc1ccccc1c2/C=N/OC(=O)c1ccccc1	1770	
CC[C@@]1(O)C(=O)OCc2c1cc1n(c2=O)Cc2c-1nc1ccccc1c2/C=N/OC[C@H]1O[C@@H]2OC(C)(C)O[C@@H]2[C@H]2OC(C)(C)O[C@H]21	360	
CC[C@@]1(O)C(=O)OCc2c1cc1n(c2=O)Cc2c-1nc1ccccc1c2/C(=N/O)c1ccccc1	5130	
CC[C@@]1(O)C(=O)OCc2c1cc1n(c2=O)Cc2c-1nc1ccccc1c2/C=N/OCC(=O)NCCCNC(=O)OC(C)(C)C	1700	
CC[C@@]1(O)C(=O)OCc2c1cc1n(c2=O)Cc2c-1nc1ccccc1c2/C=N/OCC1O[C@H](O)C(O)[C@H](O)[C@H]1O (some centres undefined)	32000	
CC[C@@]1(O)C(=O)OCc2c1cc1n(c2=O)Cc2c-1nc1ccc(OC)cc1c2/C=N/OC(C)(C)C	70	
CC[C@@]1(O)C(=O)OCc2c1cc1n(c2=O)Cc2c-1nc1ccccc1c2/C=N/OC	40	
CC[C@@]1(O)C(=O)OCc2c1cc1n(c2=O)Cc2c-1nc1ccccc1c2/C=N/OCC(=O)NCCCN	5200	
CC[C@@]1(O)C(=O)OCc2c1cc1n(c2=O)Cc2cc3c(CN(C)C)c(O)ccc3nc2-1 [TOPOTECAN]	1380	CR [2]: 4; BWL [3]: 8%; inhibition in vivo at 9 mg/kg (NCI-H460 [4]): 91%; CR (NCI-H460 [5]): 0; CR (NCI-H460 [6]): 0; inhibition in vivo at 15 mg/kg (NCI-H460 [7]): 98%; LCK [8]: 3.7; LCK (NCI-H460 [9]): 2.1; Toxicity (NCI-H460 [10]): 0; Toxicity [11]: 0; Toxicity (NCI-H460 [12]): 0; LCK (NCI-H460 [13]): 1.7; Toxicity [14]: 0; inhibition in vivo at 5 mg/kg (Homo sapiens): 80%; BWL (NCI-H460 [15]): 0%; LCK (NCI-H460 [16]): 1.3; inhibition in vivo at 15 mg/kg [17]: 99%; CR (NCI-H460 [18]): 0; BWL [19]: 6%; BWL (NCI-H460 [20]): 0%
CC[C@@]1(O)C(=O)OCc2c1cc1n(c2=O)Cc2c-1nc1ccccc1c2/C=N/OCCN	490	
CC[C@@]1(O)C(=O)OCc2c1cc1n(c2=O)Cc2c-1nc1ccccc1c2/C=N/OCC(=O)O	2330	
CC[C@@]1(O)C(=O)OCc2c1cc1n(c2=O)Cc2c-1nc1ccccc1c2/C=N/Oc1ccccc1	160	
CC[C@@]1(O)C(=O)OCc2c1cc1n(c2=O)Cc2c(/C=N/OC(C)(C)C)c3ccccc3[n+]([O-])c2-1	70	
CC[C@@]1(O)C(=O)OCc2c1cc1n(c2=O)Cc2c-1nc1ccccc1c2/C=N/OCc1ccc(C)cc1	20	
